# Screening data from PubChem BioAssay.
# The list is not random: actives were taken first. Their share in the collection is about 4%.
# FAS TE block: FAS thioesterase (human) inhibition; recombinant FAS-TE, OMFH fluorogenic substrate, fluorescence endpoint; inhibition, % at 15 µM; 0.67% of 360,000 active;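 active means compounds whose normalised, plate-corrected inhibition of enzyme fluorescence in the single-dose primary screen is 50% or more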;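 further: 0% = DMSO with enzyme and 100% = substrate without enzyme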
# NR3A LBD binder: NR3A (human) ligand-binding domain modulation. NR3A LBD differential scanning fluorimetry, Tm shift; 0% = protein alone, 100% = glycine-bound protein. Tm shift relative to glycine control, % at 25 µM. 2.5% of 340,000 active;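 active means melting temperature shift of at least 10% of the positive control shift, at one fixed dose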
# SENP1 FRET inh: inhibitors of human SENP1 SUMO protease catalytic domain; Q9P0U3; recombinant SENP1 catalytic domain, CyPet-SUMO1-YPet FRET cleavage; inhibition, % at 10 µM; 0.21% of 360,000 active;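 active means inhibition at least 30% at 10 µM, raw YFP signal under a set limit, fluorescence ratio 0.5 to 1.5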;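 further: 0% = enzyme with DMSO and 100% = no enzyme wells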
# Target sequence (Q9P0U3 419-644 limits assumed): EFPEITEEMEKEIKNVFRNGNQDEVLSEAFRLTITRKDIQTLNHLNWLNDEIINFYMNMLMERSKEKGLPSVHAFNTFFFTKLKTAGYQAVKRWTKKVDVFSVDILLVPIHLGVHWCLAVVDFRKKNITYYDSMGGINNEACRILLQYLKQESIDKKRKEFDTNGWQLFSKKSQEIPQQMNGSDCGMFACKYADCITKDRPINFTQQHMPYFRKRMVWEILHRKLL
#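 Material: hSENP1 catalytic domain, recombinant; medium: Tris pH 8 with BME, BSA, NP40 and catalase; compound: single concentration of 10 µM compound, 0.5% DMSO final; technique: FRET read of cyan and yellow fluorescence; timing: 50 min enzyme reaction, room temperature, light-protected; reagent: SFCypet-SUMO1-SFYpet substrate at 25 nM; control set: no-enzyme low, enzyme-DMSO high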
# iPSC survival up: enhancers of human iPSC single-cell survival. 0.044% of 360,000 active. hiPSC single-cell survival, ATPlite luminescence; 100% = ROCK inhibitor wells, 0% = DMSO. AID 602274. survival enhancement, % at 20 µM; in the data active means survival enhancement above about 18%;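 further: cells exposed to compounds for 16 hours before the ATP read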
# Cardio protect: protects H9c2 cardiomyocytes from peroxide injury. 0.63% of 360,000 active. H2O2 injury protection, ATPLite, 2 h. protection from H2O2 cell death, % at 20 µM;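 active means compounds giving at least 50% protection of heart cells from peroxide-induced death in the single-dose screen, raw or plate-pattern-corrected value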;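 further: 0% = DMSO wells with peroxide and 100% = DMSO wells without peroxide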
# Arrestin-AP2 inh: inhibitors of human beta-arrestin and AP2 interaction; inhibition, % at 10 µM; FITC-arrestin peptide / GST-AP2 beads, flow cytometry; AP2 beta2 appendage carries R879A mutation; AID 504490; 0.31% of 340,000 active;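 active means inhibition above a set limit, near 3 SD of compounds lacking own fluorescence, cut at about 54% in these data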;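 further: plate controls were DMSO wells for no effect and 5 µM unlabelled arrestin peptide for full effect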
#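 test system = AP2 appendage R879A on GSH beads | buffer or medium = PBS plus Tween 20 (0.05%) and BSA (0.1%) | incubation = 12 min plus 1 h, RT | detection = bead flow cytometry, FITC channel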
# Arr-AP2 CP1: human beta-arrestin and AP2 interaction inhibition, cherry pick. shares compounds with Arrestin-AP2 inh. GST-AP2 beads, FITC arrestin peptide binding, flow cytometry; GST-fused beta2-adaptin appendage, R879A mutant. inhibition, % at 10 µM. 2% of 1,300 active. AID 504908;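 active means inhibition above a set limit, roughly 3 SD of non-fluorescent compound noise, cut at about 38% in these data; inactive means inhibition at or below that limit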;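 further: loss of bead fluorescence from 50 nM FITC arrestin peptide bound to appendage; 0% = negative control wells and 100% = excess unlabelled arrestin peptide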
# GST GSH counter: disrupts GST binding to glutathione beads, arrestin-AP2 artifact; shares compounds with Arrestin-AP2 inh; GST-fluorescein binding to GSH beads, fluorescence, counter-screen; inhibition, % at 10 µM; 2% of 1,300 active; AID 588338;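 active means inhibition above 50%, about 3 SD of the inhibition seen with non-fluorescent compounds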;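 further: fluorescein maleimide labelled GST captured on 4 micron glutathione beads; higher means more loss of bead fluorescence from quenching or blocked binding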
# Numbers without * were called inactive; x = not tested or not shown.
SMILES,FAS TE block,NR3A LBD binder,SENP1 FRET inh,iPSC survival up,Cardio protect,Arrestin-AP2 inh,Arr-AP2 CP1,GST GSH counter
C=C(C)[C@@H]1CC=C(CN2CCN(Cc3ccccc3)CC2)CC1,3,1,1,1,-7,60*,-4,2
O=C(/C=C/c1cccs1)Nc1cccnc1,-3,-55,0,-1,-10,56*,2,0
O=C(COc1coc(CN2CCc3ccccc3C2)cc1=O)Nc1ccccc1F,-11,0,-2,2,5,65*,-10,10
Cc1cccc(NC(=O)C2=C(O)c3ccccc3N(C)S2(=O)=O)c1,-6,-3,2,7,-4,20,x,x
Cc1nc(NC(=O)/C=C/c2ccccc2)sc1C(=O)NCCO,-5,-1,1,1,9,-7,x,x
CCOC(=O)c1ccc(N=c2sc(C(=O)OC)cc(=O)n2C2CC2)cc1,-5,1,0,10,14,106*,1,89*
Cc1ccc2nc(SCC(=O)Nc3ccc(Br)cc3)nc(=O)n2c1,9,-2,3,0,-6,56*,-10,-1
CCCCNC(=O)Cn1nc([N+](=O)[O-])c([N+](=O)[O-])c1C,-5,-4,4,0,2,69*,18,-5
C/C(=N\Nc1ccc(C(=O)c2c(C)cc3ccccn23)cc1[N+](=O)[O-])c1ccc(O)cc1,11,6,7,0,-10,-6,x,x
COc1cccc(-c2cccc(-c3nc(C(=O)NCc4ccc(Oc5ccccc5)cc4)cc4c3[C@H](CCO)N(S(=O)C(C)(C)C)C4)c2)c1 (some centres undefined),-10,x,-11,1,0,x,x,x
COc1cccc(CNC(=O)[C@@H]2CCCN2C(=O)[C@H]2CCCCN2C(=O)c2cccs2)c1,-7,x,3,0,x,x,x,x
COC(=O)c1ccccc1S(=O)(=O)N1CCC(C(=O)NCCC2=CCCCC2)CC1,4,0,2,-1,0,63*,-5,-1
O=C(CN(Cc1cccs1)S(=O)(=O)c1ccc(S(=O)(=O)N2CCCCC2)cc1)Nc1ccccc1,-2,-7,2,1,7,102*,-2,3
O=C(NCCc1ccccc1)C(c1cccs1)N(C(=O)c1csnn1)C1CC1 (centres undefined),-4,-1,1,1,4,4,x,x
C[C@@H]1C(c2ccccc2)=NN(c2ccc(Br)cc2)[C@H]1C(=O)N1CCOC1=O,40,7,-30,0,-4,13,x,x
O=C(CCc1ccccc1Cl)Nc1cc(S(=O)(=O)N2CCOCC2)ccc1N1CCCC1,5,-2,-1,0,0,30,x,x
COCCN(CCOC)Cc1cc(=O)oc2ccccc12,-10,x,-5,-1,4,x,x,x
CCOC(=O)C1CCN(c2cc3c(cc2NC(=O)c2ccccc2OCC)n(C)c(=O)n3C)CC1,10,7,-2,0,36,10,6,-4
Cc1ccc(C(=O)N/C(=C\c2ccco2)C(=O)NCCN2CCOCC2)cc1C,-4,0,-2,0,1,56*,-5,1
CC1CC2(CC(CN(C3CCCCC3)C3CCCCC3)OC2=O)C(=O)O1 (centres undefined),2,x,-3,-1,-3,x,x,x
COc1ccccc1NCCC(=O)OCC(=O)NCc1ccco1,-8,0,1,0,3,75*,-9,-4
COc1ccccc1-n1cnc2c(c1=O)c1nc3ccccc3nc1n2CCc1ccccc1,22,0,-7,-1,30,73*,1,68*
Oc1cc2c(cc1C(c1ccc(Br)cc1)N1CCCC1)OCO2 (centres undefined),6,29*,0,5,2,60*,11,18
